The source of these data is ChEMBL document CHEMBL1132767, “Design and synthesis of piperidinyl piperidine analogues as potent and selective M2 muscarinic receptor antagonists” (Bioorg Med Chem Lett, 2000).

The structures appear in SMILES notation.

The Ki is the equilibrium dissociation constant of an inhibitor or competing ligand from its target. Read a high Ki as weaker binding.

In test [1] the target is Muscarinic acetylcholine receptors; M2 & M3 (Homo sapiens) (UniProt P20309+P08172). Description: Binding affinity towards M3 receptor compared to M2 receptor. Type of test: protein assay.
The target in test [2] is Muscarinic acetylcholine receptors; M1 & M2 (Homo sapiens) (UniProt P11229+P08172). In words: Binding affinity towards M1 receptor compared to M2 receptor. Type of test: protein assay.
Test [3] concerns the target T1, Muscarinic acetylcholine receptor M2 (Homo sapiens, UniProt P08172).
T1 sequence (P08172 whole entry): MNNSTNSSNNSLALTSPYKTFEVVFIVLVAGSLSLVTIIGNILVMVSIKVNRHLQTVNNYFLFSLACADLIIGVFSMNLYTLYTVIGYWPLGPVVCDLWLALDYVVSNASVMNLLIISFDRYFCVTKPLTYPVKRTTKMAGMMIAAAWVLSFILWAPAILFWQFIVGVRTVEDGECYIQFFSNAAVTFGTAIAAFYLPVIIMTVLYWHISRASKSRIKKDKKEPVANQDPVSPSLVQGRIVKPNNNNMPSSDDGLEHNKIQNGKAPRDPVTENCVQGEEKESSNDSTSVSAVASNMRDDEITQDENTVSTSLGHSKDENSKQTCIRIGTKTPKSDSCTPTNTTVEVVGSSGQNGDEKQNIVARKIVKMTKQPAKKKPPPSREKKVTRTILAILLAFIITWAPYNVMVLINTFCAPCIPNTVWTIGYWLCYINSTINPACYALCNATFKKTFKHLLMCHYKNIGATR
In words: Binding affinity against Muscarinic acetylcholine receptor M2 stably expressed in CHO-K1 cells. Type of test: cell-based. The method, boiled down: (§1)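 Competition binding against 180 pM [³H]QNB in 10 mM potassium phosphate buffer, pH 7.4, containing 1% DMSO and 0.4% methylcellulose. Incubated 120 min at room temperature to equilibrium. Bound and free label separated by filtration. Nonspecific binding defined with 0.5 mM atropine. Protein adjusted to give 700–1500 cpm specific binding. [³H]QNB Kd for each subtype from saturation binding over 5–2500 pM.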

For test [4], the target named is T2, Muscarinic acetylcholine receptor M1 (Homo sapiens, UniProt P11229).
T2 sequence (P11229 whole entry): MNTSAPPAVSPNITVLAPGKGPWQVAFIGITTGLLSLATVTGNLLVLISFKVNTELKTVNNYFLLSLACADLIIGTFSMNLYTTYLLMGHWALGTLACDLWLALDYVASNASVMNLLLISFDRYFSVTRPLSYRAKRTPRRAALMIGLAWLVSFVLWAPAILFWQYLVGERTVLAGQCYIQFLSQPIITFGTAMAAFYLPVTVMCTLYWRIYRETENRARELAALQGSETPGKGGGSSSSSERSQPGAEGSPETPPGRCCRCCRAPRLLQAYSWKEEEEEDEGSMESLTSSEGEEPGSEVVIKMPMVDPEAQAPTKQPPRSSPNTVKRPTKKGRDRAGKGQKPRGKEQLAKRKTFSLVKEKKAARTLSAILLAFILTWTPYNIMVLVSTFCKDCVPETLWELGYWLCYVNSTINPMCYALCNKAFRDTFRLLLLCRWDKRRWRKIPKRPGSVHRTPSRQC
In words: Binding affinity against Muscarinic acetylcholine receptor M1 expressed in CHO-K1 cells. Type of test: cell-based. In a few lines: as §1

Test [5] concerns the target Muscarinic acetylcholine receptor M3 (Homo sapiens, UniProt P20309). In words: Binding affinity against Muscarinic acetylcholine receptor M3 expressed in CHO-K1 cells. Type of test: cell-based. In a few lines:
as §1

Chain of Muscarinic acetylcholine receptor M3 (P20309 whole entry): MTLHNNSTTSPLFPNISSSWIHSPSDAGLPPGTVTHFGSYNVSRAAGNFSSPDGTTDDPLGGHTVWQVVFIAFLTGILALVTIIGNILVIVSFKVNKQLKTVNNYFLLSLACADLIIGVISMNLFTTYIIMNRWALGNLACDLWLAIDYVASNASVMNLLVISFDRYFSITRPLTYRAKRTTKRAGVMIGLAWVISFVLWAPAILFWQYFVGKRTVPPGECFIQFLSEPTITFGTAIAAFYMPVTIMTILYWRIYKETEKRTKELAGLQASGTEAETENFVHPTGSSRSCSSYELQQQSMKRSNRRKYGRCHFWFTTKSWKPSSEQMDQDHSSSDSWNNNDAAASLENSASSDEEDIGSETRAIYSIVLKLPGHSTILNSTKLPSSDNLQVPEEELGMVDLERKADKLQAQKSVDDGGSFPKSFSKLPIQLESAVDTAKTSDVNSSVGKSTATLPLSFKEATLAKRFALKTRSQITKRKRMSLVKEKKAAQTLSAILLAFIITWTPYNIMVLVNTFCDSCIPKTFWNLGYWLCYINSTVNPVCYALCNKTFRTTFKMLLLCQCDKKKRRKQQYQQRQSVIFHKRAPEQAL
Chain of Muscarinic acetylcholine receptors; M2 & M3 (Homo sapiens) (P20309 whole entry, looked up, one chain of several): as the sequence (P20309 whole entry) above

`C=C(c1ccc(S(=O)(=O)c2ccc(OC)cc2)cc1)C1CCN(C2CCN(S(=O)(=O)c3ccccc3)CC2)CC1`: the Selectivity in test [1] was 558; in test [2], 104. This compound also displayed a Ki in test [3] of 0.36 nM.
As for `C=C(c1ccc(S(=O)(=O)c2ccc(OC)cc2)cc1)C1CCN(C2CCNCC2)CC1`, the Selectivity worked out at 3 in test [1] and 8 in test [2]. Also, the Ki stood at 9.1 nM in test [4], 1.14 nM in test [3] and 3.4 nM in test [5].
On to `C=C(c1ccc(S(=O)(=O)c2ccc(OC)cc2)cc1)C1CCN(C2CCN(S(=O)(=O)CC)CC2)CC1`, for which the Selectivity in test [1] was found to be 382; in test [2], 162. Besides, in test [3], the affinity corresponds to a Ki of 0.46 nM.
For `C=C(c1ccc(S(=O)(=O)c2ccc(OC)cc2)cc1)C1CCN(C2CCN(C(=O)C(C)C)CC2)CC1` the same measures were 40, 53 and 2.2 nM.
For `C=C(c1ccc(S(=O)(=O)c2ccc(OC)cc2)cc1)C1CCN(C2CCN(S(=O)(=O)CCC)CC2)CC1`, the Selectivity in test [1] turned out to be 35; in test [2] it was 89. In addition, the Ki in test [4] came out at 25.7 nM; in test [3], 0.29 nM; in test [5], 10.1 nM.
As to `C=C(c1ccc(S(=O)(=O)c2ccc(OC)cc2)cc1)C1CCN(C2CCN(C(=O)OC)CC2)CC1`, the Selectivity in test [1] was found to be 55; in test [2], 61. The compound further returned a Ki in test [3] of 0.99 nM.
On to `C=C(c1ccc(S(=O)(=O)c2ccc(OC)cc2)cc1)C1CCN(C2CCN(C(=O)C3CC3)CC2)CC1`, for which the figures for the Selectivity in test [1] and in test [2] were 260 and 262, respectively. The inhibition constant Ki in test [3] was found to be 0.26 nM.
Take `C=C(c1ccc(S(=O)(=O)c2ccc(OC)cc2)cc1)C1CCN(C2CCN(S(=O)(=O)C(C)C)CC2)CC1`: the Selectivity was determined as 440 in test [1] and 198 in test [2]. Besides, the affinity in test [3], expressed as Ki, was 0.16 nM.
In test [2], `C=C(c1ccc(S(=O)(=O)c2ccc(OC)cc2)cc1)C1CCN(C2CCN(C(=O)OCC(C)C)CC2)CC1` displayed a Selectivity of 35. The Ki in test [3] is 0.3 nM.
Take `C=C(c1ccc(S(=O)(=O)c2ccc(OC)cc2)cc1)C1CCN(C2CCN(S(=O)(=O)CCCC)CC2)CC1`: the Selectivity was found to be 405 in test [1] and 150 in test [2]. In test [3], this compound returned a Ki of 0.38 nM.
The compound `C=C(c1ccc(S(=O)(=O)c2ccc(OC)cc2)cc1)C1CCN(C2CCN(C(=O)OCc3ccccc3)CC2)CC1` displayed a Selectivity in test [2] of 24. The compound also showed an inhibitory constant (Ki) in test [3] of 0.45 nM.
In the case of `C=C(c1ccc(S(=O)(=O)c2ccc(OC)cc2)cc1)C1CCN(C2CCN(C(=O)OCCC)CC2)CC1`, the Selectivity in test [1] amounted to 40; in test [2], 69. Further, the affinity in test [3] corresponds to a Ki of 0.59 nM.
For `C=C(c1ccc(S(=O)(=O)c2ccc(OC)cc2)cc1)C1CCN(C2CCN(C(=O)CCC)CC2)CC1`, the Selectivity in test [1] amounted to 324; in test [2], 111. In addition, the Ki in test [4] is 42 nM; in test [3], 0.38 nM; in test [5] it was 122 nM.
With `C=C(c1ccc(S(=O)(=O)c2ccc(OC)cc2)cc1)C1CCN(C2CCN(C(=O)OCC)CC2)CC1`, the figures for the Selectivity in test [1] and in test [2] were 34 and 59, respectively. For the same compound, the Ki was 6.5 nM in test [4], 0.11 nM in test [3] and 3.7 nM in test [5].
Turning to `C=C(c1ccc(S(=O)(=O)c2ccc(OC)cc2)cc1)C1CCN(C2CCN(C(=O)OCCCC)CC2)CC1`, the Selectivity in test [2] came to 28. This compound had a Ki in test [3] of 0.35 nM.
With `C=C(c1ccc(S(=O)(=O)c2ccc(OC)cc2)cc1)C1CCN(C2CCN(C(=O)Cc3ccccc3)CC2)CC1`, the Selectivity turned out to be 48 in test [1] and 32 in test [2]. Besides, in test [3], the inhibition constant (Ki) was 2.99 nM.
Regarding `C=C(c1ccc(S(=O)(=O)c2ccc(OC)cc2)cc1)C1CCN(C2CCN(S(=O)(=O)Cc3ccccc3)CC2)CC1`, the results for the Selectivity in test [1] and in test [2] were 54 and 23, respectively. Further, affinity in test [3] was put at a Ki of 1.45 nM.
For `C=C(c1ccc(S(=O)(=O)c2ccc(OC)cc2)cc1)C1CCN(C2CCN(C(=O)CC)CC2)CC1`, the Selectivity in test [1] stood at 13; in test [2] it was 16. The compound also registered an inhibitory constant (Ki) in test [3] of 3.8 nM.
Take `C=C(c1ccc(S(=O)(=O)c2ccc(OC)cc2)cc1)C1CCN(C2CCCCC2)CC1`: the figures for the Selectivity in test [1] and in test [2] were 3 and 16, respectively.
`C=C(c1ccc(S(=O)(=O)c2ccc(OC)cc2)cc1)C1CCN(C2CCN(C(=O)OC(C)C)CC2)CC1` came in with a Selectivity in test [2] of 36. Further, the Ki in test [3] stood at 0.41 nM.
